Test results from ChEMBL document CHEMBL4190223, “Natural Products Discovered in a High-Throughput Screen Identified as Inhibitors of RGS17 and as Cytostatic and Cytotoxic Agents for Lung and Prostate Cancer Cell Lines” (J Nat Prod, 2017).
Activity calls are given as the source filed them. The rule behind the calls is not given here.

Tests used:
HEK293 [1] = experiment: Inhibition of Galphao interaction with GFP-fused RGS17 (unknown origin) deltaN mutant expressed in HEK293 cells assessed as increase in RGS17 deltaN mutant localization at cytoplasm at 100 uM up to 30 mins by confocal microscopic analysis; type: cell-based; settings: Homo sapiens
Method in brief: (§1)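 HEK293T cells plated at 25 000 per well on poly-D-lysine glass and kept overnight at 37 °C, 5% CO2. Next day cotransfected with hGαo (pcDNA3.1) and GFP-RGS17 N (Lipofectamine 2000). After 24 h, cells moved to serum-free, phenol-red-free DMEM and given compound (final 0.07–0.8% DMSO). Live confocal imaging; ImageJ cross-sectional intensity analysis, each T=final image normalised to the T=0 maximum.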

HEK293 [2] = experiment: Inhibition of Galphao interaction with GFP-fused RGS17 (unknown origin) deltaN mutant expressed in HEK293 cells assessed as disruption of RGS17 localization at cell membranes at 100 uM up to 30 mins by confocal microscopic analysis; type: cell-based; settings: Homo sapiens; method in brief: as §1
HEK293 [3] = experiment: Induction of morphological changes in HEK293 cells assessed as cell shrinkage at 100 uM measured over 30 mins; type: cell-based; settings: human, hek293, 0.5 h
HEK293 [4] = experiment: Induction of morphological changes in HEK293 cells assessed as plasma membrane blebbing at 100 uM; type: cell-based; settings: human, hek293, 100 µM
HEK293 [5] = experiment: Inhibition of Galphao interaction with GFP-fused RGS17 (unknown origin) deltaN mutant expressed in HEK293 cells assessed as increase in RGS17 deltaN mutant localization at cytoplasm at 10 uM up to 20 mins by confocal microscopic analysis; type: cell-based; settings: Homo sapiens
Method in brief: (§2)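 HEK293T cells plated at 25 000/well on poly-D-lysine glass-bottom wells and co-transfected (Lipofectamine 2000) with hGαo and N-terminal GFP-fused RGS17 ΔN. After 24 h, switched to serum-free, phenol-red-free DMEM and compound added (0.07–0.8% DMSO final). Imaged by confocal microscopy; cross-sectional fluorescence profiles at T=0 and T=final, each pair normalised to the highest T=0 intensity.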

PC-3 [6] = experiment: Growth inhibition of E-cadherin expressing human PC3 cells after 1 hr by sulforhodamine B assay; type: functional, cell-based
PC-3 [7] = experiment: Growth inhibition of E-cadherin expressing human PC3 cells transfected with RGS17 at 31.6 to 56.2 uM after 1 hr by sulforhodamine B assay; type: functional, cell-based
[8] = Solubility of the compound in aqueous buffer solution; type: physicochemical
[9] = molecular target: T1, Regulator of G-protein signaling 17 (Homo sapiens) (UniProt Q9UGC6); experiment: Binding affinity to RGS17 (unknown origin) assessed as change in melting temperature by differential scanning fluorimetry
T1 sequence (whole entry): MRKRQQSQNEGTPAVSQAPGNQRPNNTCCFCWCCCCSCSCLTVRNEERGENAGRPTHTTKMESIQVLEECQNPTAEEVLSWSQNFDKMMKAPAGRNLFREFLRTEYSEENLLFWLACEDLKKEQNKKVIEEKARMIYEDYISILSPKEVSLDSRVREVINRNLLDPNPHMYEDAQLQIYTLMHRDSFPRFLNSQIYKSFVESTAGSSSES

Homo sapiens = species on record: Homo sapiens; experiment: Growth inhibition of human TEM4-18 cells after 1 hr by sulforhodamine B assay; type: functional
RWPE-1 = experiment: Growth inhibition of human RWPE1 cells at 31.6 to 56.2 uM after 1 hr by sulforhodamine B assay; type: cell-based; settings: rwpe-1, 1 h
HEK293 [10] = experiment: Inhibition of Galpha0 interaction with GFP-fused RGS17 (unknown origin) deltaN mutant expressed in HEK293 cells assessed as increase in RGS17 deltaN mutant localization at cytoplasm at 100 uM up to 5 mins by confocal microscopic analysis; type: cell-based; settings: Homo sapiens; method in brief: as §2
[11] = molecular target: T2, Regulator of G-protein signaling 17 (Homo sapiens, UniProt Q9UGC6); experiment: (§3) Inhibition of wild type GST-tagged RGS17 (unknown origin) interaction with biotinylated Galphao after 30 mins in presence of AMF and GDP by AlphaScreen assay
T2 sequence (Q9UGC6 whole entry): T1 sequence (whole entry)
Method in brief: (§4)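 AlphaScreen assay: RGS17 (WT or C117A) on anti-GST beads, 10 nM final, preincubated 30 min with compound (half-log series, 100 μM to 1 nM final). Gαo-biotin on streptavidin beads then added with AMF and GDP, 10 nM final. Negative controls lacked AMF. Data n = 3, run at least in duplicate.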

[12] = molecular target: T1, Regulator of G-protein signaling 17 (Homo sapiens); experiment: as §3; method in brief: as §4
HEK293 [13] = experiment: Induction of morphological changes in HEK293 cells assessed as cell shrinkage at 100 uM; type: cell-based; settings: human, hek293, 100 µM
A549 [14] = experiment: Growth inhibition of human A549 cells measured every 2 hrs over 6 days by live cell imaging based method; type: functional
Method in brief: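 A549 cells harvested by trypsin, plated at 1000 cells/well in 24-well plates, left overnight to attach, then treated in triplicate with compound or matched DMSO (≤0.2% final). Confluence imaged live every 2 h over 6 days. Change in confluence relative to DMSO plotted against concentration. IC50 taken from a linear regression of each curve at 0.5 relative growth.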

[15] = molecular target: T1, Regulator of G-protein signaling 17 (Homo sapiens); experiment: Inhibition of RGS17 (unknown origin)-mediated CREB phosphorylation
HEK293 [16] = experiment: Inhibition of Galphao interaction with GFP-fused RGS17 (unknown origin) deltaN mutant expressed in HEK293 cells assessed as increase in RGS17 deltaN mutant localization at cytoplasm at 10 uM up to 5 mins by confocal microscopic analysis; type: cell-based; settings: Homo sapiens; method in brief: as §2
[17] = molecular target: T1, Regulator of G-protein signaling 17 (Homo sapiens); experiment: Binding affinity to RGS17 (unknown origin) assessed as covalent adduct formation at 100 uM after 72 hrs by ESI-MS analysis
Method in brief: (§5)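 RGS17 N (1ZV4 construct, 20 μM) in 25 mM HEPES, 100 mM NaCl, 5% DMSO, pH 8, incubated with or without 100 μM compound at 4 °C for 72 h. Then dialysed twice against 25 mM NH4HCO3 at 4 °C for 24 h to strip noncovalent ligand, followed by ESI-TOF mass analysis for adducted species.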

[18] = Thiol reactivity of the compound assessed as cysteine adduct formation at 100 uM after 4 hrs in presence of N-Acetylcysteine by Ellman's method; type: physicochemical
Method in brief: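 Ellman assay: N-acetylcysteine (100 μM) incubated with compound (100 μM, 1:1) for 4 h at 37 °C. DTNB (1 mM) then added and absorbance read at 412 nm against N-acetylcysteine alone; N-ethylmaleimide as thiol-reactive control; n = 3.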

[19] = molecular target: T1, Regulator of G-protein signaling 17 (Homo sapiens); experiment: Binding affinity to RGS17 (unknown origin) assessed as change in chemical shift perturbations by NMR spectroscopic analysis
[20] = molecular target: T1, Regulator of G-protein signaling 17 (Homo sapiens); experiment: Binding affinity to RGS17 (unknown origin) assessed as molecular weight of covalent adduct at 100 uM after 72 hrs by ESI-MS analysis (reference value: 16232 Da); method in brief: as §5
[21] = molecular target: Regulator of G-protein signaling 17 (Homo sapiens, UniProt Q9UGC6, C117A); experiment: Inhibition of RGS17 (unknown origin) C117A mutant interaction with biotinylated Galphao after 30 mins in presence of AMF and GDP by AlphaScreen assay; method in brief: as §4
[22] = molecular target: T2, Regulator of G-protein signaling 17; experiment: Inhibition of RGS17 (unknown origin) GAP activity in presence of GTP by malachite green dye based assay
[23] = molecular target: Guanine nucleotide-binding protein G(o) subunit alpha (Homo sapiens) (UniProt P09471); experiment: Binding affinity to Galphao (unknown origin) assessed as change in melting temperature by differential scanning fluorimetry
HEK293 [24] = experiment: Inhibition of Galphao interaction with GFP-fused RGS17 (unknown origin) deltaN mutant expressed in HEK293 cells assessed as increase in RGS17 deltaN mutant localization at cytoplasm at 100 uM up to 20 mins by confocal microscopic analysis; type: cell-based; settings: Homo sapiens; method in brief: as §1
A549 [25] = experiment: Growth inhibition of human A549 cells up to 1 uM measured every 2 hrs over 6 days by live cell imaging based method; type: functional
Method in brief: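 A549 cells trypsinised, counted and seeded at 1000 per well in 24-well plates, then allowed to attach overnight. Treated in triplicate up to 1 μM compound (≤0.2% DMSO, matched DMSO control). Confluence imaged every 2 h for 6 days by live-cell imaging. Confluence change relative to DMSO plotted against concentration; IC50 from linear regression at 0.5 relative growth.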

HEK293 [26] = experiment: Inhibition of Galphao interaction with GFP-fused RGS17 (unknown origin) deltaN mutant expressed in HEK293 cells assessed as increase in RGS17 deltaN mutant localization at cytoplasm at 10 uM up to 30 mins by confocal microscopic analysis; type: cell-based; settings: Homo sapiens; method in brief: as §1
[27] = molecular target: T1, Regulator of G-protein signaling 17 (Homo sapiens); experiment: Inhibition of Galphao interaction with GFP-fused full length RGS17 (unknown origin) expressed in HEK293 cells assessed as disruption of RGS17 localization at cell membranes at 100 uM after 10 mins by confocal microscopic analysis; type: cell-based
Method in brief: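 HEK293T cells co-transfected with hGαo and N-terminal GFP-fused full-length RGS17, then treated with 100 μM compound in serum-free, phenol-red-free DMEM. RGS17 membrane localisation followed by confocal imaging at 0 and 10 min.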

Regulator of G-protein signaling 17 (Homo sapiens, UniProt Q9UGC6, C117A), sequence (Q9UGC6 whole entry C117A): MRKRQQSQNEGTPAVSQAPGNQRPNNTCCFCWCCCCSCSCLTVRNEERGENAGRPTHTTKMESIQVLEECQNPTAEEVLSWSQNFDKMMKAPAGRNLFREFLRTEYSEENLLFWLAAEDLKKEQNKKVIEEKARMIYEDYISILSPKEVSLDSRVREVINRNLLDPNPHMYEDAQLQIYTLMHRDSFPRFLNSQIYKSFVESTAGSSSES
Guanine nucleotide-binding protein G(o) subunit alpha (Homo sapiens), sequence (P09471 2-354 limits assumed): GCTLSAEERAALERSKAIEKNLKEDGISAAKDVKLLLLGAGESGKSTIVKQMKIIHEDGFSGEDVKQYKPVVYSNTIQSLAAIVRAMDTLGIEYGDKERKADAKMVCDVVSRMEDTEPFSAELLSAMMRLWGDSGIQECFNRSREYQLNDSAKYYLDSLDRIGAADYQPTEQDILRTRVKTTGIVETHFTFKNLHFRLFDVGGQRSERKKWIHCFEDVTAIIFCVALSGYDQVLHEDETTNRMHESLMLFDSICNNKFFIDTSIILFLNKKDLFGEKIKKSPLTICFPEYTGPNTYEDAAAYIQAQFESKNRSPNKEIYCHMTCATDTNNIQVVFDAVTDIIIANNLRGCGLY

Structure (SMILES) | Activity (HEK293 [4]) | growth inhibition (GI) (PC-3 [6]) | growth inhibition (GI) (PC-3 [7]) | Activity [9] | growth inhibition (GI) (Homo sapiens) | growth inhibition (GI) (RWPE-1) | inhibition (HEK293 [10]) | IC50 [11] [µM] | inhibition [12] | Activity (HEK293 [13]) | IC50 (A549 [14]) [µM] | inhibition [15] | inhibition (HEK293 [16]) | Activity [17] | Activity [18] | Activity [19] | Activity [20] [Da] | IC50 [21] [µM] | IC50 [22] [µM] | inhibition (HEK293 [26]) | other results
Cc1ccc(-n2sc(=O)n(Cc3ccc(F)cc3)c2=O)cc1 | – | – | – | – | – | – | – | – | – | – | – | – | – | – | – | – | – | – | – | – | inhibition (HEK293 [1]): inactive; inhibition (HEK293 [2]): inactive; Activity (HEK293 [3]): Toxic
CC1=C(O)C(=O)C=C2C1=CC=C1[C@@]2(C)CC[C@@]2(C)[C@@H]3C[C@](C)(C(=O)O)CC[C@]3(C)CC[C@]12C [CELASTROL] | Non-Toxic | Dose-dependent effect | inactive | inactive | Dose-dependent effect | Toxic | Active | 10.5 | Dose-dependent effect | Non-Toxic | 0.69 | inactive | Active | Active | Not Active | inactive | 16200 | > 100 | – | – | inhibition (HEK293 [5]): Active; solubility [8]: Insoluble
CC(C)=CCC[C@]1(C)C=Cc2c(O)c3c(c(CC=C(C)C)c2O1)O[C@]12C(=C[C@@H]4C[C@H]1C(C)(C)O[C@@]2(C/C=C(/C)C(=O)O)C4=O)C3=O [GAMBOGIC ACID] | – | – | – | – | – | – | – | – | – | – | – | – | – | – | – | – | – | – | 10 | – | Activity [23]: Active
O=c1c(-c2cc(O)c(O)c(O)c2)coc2cc(O)c(O)c(O)c12 [IRIGENOL] | Non-Toxic | – | – | inactive | – | – | – | 47.2 | Dose-dependent effect | Non-Toxic | – | – | – | inactive | Active | inactive | 16200 | 81.8 | 35 | Active | inhibition (HEK293 [24]): Active; growth inhibition (GI) (A549 [25]): inactive
C[n+]1cc2c3c(ccc2c2ccc4cc5c(cc4c21)OCO5)OCO3 [SANGUINARIUM] | Non-Toxic | Dose-dependent effect | inactive | inactive | Dose-dependent effect | Toxic | Active | 72.8 | Dose-dependent effect | Non-Toxic | 0.61 | inactive | Active | inactive | Active | inactive | 16200 | > 100 | 12 | Active | inhibition [27]: inactive
